TLR4-MyD88 BLA: inhibitors of TLR4-MyD88 association in cells, primary screen, cell-based, HeLa CL3-4, BLA complementation, FRET ratio. Toll-like receptor 4 (Homo sapiens) + Myeloid differentiation primary response protein …. HeLa CL3-4 TLR4/MyD88 BLA complementation. inhibition, % at 8.4 µM. 0.18% of 200,000 active. AID 861, 2007; in the data active = inhibition above about 25%;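 also: 0% = vehicle and 100% = reference inhibitor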
Target sequence (O00206 whole entry, looked up): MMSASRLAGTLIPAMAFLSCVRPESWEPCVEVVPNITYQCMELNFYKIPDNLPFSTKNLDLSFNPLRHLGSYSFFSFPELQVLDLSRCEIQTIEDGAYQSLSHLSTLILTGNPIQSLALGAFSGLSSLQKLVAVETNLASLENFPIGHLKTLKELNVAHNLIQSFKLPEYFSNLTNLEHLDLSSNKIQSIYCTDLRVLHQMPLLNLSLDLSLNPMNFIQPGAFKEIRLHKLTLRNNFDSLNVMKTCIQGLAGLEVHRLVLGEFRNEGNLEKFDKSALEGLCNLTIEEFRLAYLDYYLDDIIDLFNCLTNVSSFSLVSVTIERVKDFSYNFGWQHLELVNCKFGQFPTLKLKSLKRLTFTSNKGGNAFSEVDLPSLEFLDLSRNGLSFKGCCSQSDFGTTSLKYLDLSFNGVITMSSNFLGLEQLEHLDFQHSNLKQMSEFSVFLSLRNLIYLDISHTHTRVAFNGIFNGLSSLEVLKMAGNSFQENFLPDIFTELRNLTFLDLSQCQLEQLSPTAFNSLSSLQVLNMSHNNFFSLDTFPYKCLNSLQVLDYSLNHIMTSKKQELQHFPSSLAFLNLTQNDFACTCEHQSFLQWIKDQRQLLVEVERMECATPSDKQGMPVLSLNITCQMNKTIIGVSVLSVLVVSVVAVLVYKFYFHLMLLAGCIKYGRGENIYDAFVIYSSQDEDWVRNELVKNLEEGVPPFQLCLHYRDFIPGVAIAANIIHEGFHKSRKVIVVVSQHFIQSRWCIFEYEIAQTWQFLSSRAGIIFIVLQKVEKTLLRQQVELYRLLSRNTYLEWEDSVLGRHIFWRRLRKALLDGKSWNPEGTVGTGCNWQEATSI
Target sequence (Q99836 whole entry, looked up): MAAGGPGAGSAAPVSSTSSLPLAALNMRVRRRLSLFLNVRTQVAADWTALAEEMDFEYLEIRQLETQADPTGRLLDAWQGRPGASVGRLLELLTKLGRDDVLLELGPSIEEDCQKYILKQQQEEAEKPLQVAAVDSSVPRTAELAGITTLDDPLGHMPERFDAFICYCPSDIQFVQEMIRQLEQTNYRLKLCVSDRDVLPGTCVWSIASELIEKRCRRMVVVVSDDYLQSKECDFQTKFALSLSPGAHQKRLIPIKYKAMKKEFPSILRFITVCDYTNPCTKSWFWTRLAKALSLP
Hsp70 act: Hsp70 transcriptional activators, primary screen, cell-based, HeLa, Hsp70 promoter luciferase, luminescence, 10 µM. HeLa Hsp70 promoter luciferase reporter; scaled: vehicle 0, proteasome-inhibitor control 100%. activation, % at 10 µM. 0.04% of 200,000 active. AID 1203, 2008;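 active = activation above the mean across all tested compounds plus 3 SD, cutoff set per campaign, cut at about 5.5% in these data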;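 also: 100% = MG132 at 30 µM as the positive control and 0% = DMSO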
NOD2-RIPK2 inh: NOD2-RIPK2 binding disruptors in cells, primary screen, fluorescence, CHO cells, BLA complementation; Receptor-interacting serine/threonine-protein kinase 2 (Homo sapiens), O43353; CCF4 ratio; inhibition, % at 4.98 µM; 0.38% of 360,000 active; AID 624267, 2012; in the data active = inhibition above about 21%;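 also: 0% = vehicle only and 100% = reference blocker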
MT stabilizer: microtubule stabilizers in HeLa cells, primary screen, imaging, high-content imaging; HeLa tubulin immunostaining HCS, 24 h; share of cells brighter than vehicle mean+2SD; % tubulin-high responders, % at 10 µM; 0.83% of 200,000 active;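 active = plate Z-score above 3 for both tubulin-high and condensed-nucleus cell shares, with cell loss under 80%, at 10 µM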;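 also: anti alpha tubulin signal scored within the nucleus-defined area of each cell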
bCat nuc transl: modulators of beta-catenin nuclear translocation, primary screen, imaging, HeLa cells, immunofluorescence, high-content; nuclear translocation activity, % at 5 µM; 0.3% of 190,000 active;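 active = nuclear translocation activity above 50% at 5 µM, with a well cell count of 50 or more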;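 also: per-cell ratio of nuclear to cytoplasmic median beta-catenin stain intensity; plate controls were DMSO negative control for no effect and GSK-3 inhibitor IX positive control for full effect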
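Test system: human HeLa cell line; Doses: 5 µM primary, 0.02–20 µM confirmation; Incubation: 24 h compound exposure, 37°C; Detection: beta-catenin immunofluorescence imaging with DAPI; Read-out: beta-catenin nuclear/cytoplasmic ratio, % activation.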
TLR9-MyD88 inh: inhibitors of TLR9-MyD88 association in cells, primary screen, cell-based, CHO, BLA complementation, fluorescence; Toll-like receptor 9 (Homo sapiens) + Myeloid differentiation primary response protein …; CCF4 FRET ratio; inhibition, % at 4.98 µM; 0.21% of 340,000 active; AID 504734, 2011;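 active = inhibition above the mean over all tested compounds plus 3 SD, cut at about 21% in these data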;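 also: 0% = DMSO only wells and 100% = clavulanate BLA inhibitor control wells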
An asterisk follows results filed as active; . = no result shown. Hits are enriched below; roughly 1% of the tested compounds scored in any of these assays.

SMILES	TLR4-MyD88 BLA	Hsp70 act	NOD2-RIPK2 inh	MT stabilizer	bCat nuc transl	TLR9-MyD88 inh
Nc1nc(N)c2c(ccc3c2ccn3Cc2cccc([N+](=O)[O-])c2)n1	.	.	-1	.	.	.
Cc1ccc(NC(=S)NNC(=O)c2ccccc2OC(F)F)cc1	-15	0	-6	45*	1	-7
CC[n+]1c(/C=C/N(C)c2ccccc2)n(-c2ccccc2)c2ccc(-c3nc4ccccc4s3)cc21	.	.	31*	.	.	17
CO/N=C\CC(=O)Nc1ccc(Cl)cc1Cl	12	0	5	10*	1	1
Cc1ccc(NC(=O)NNC(=O)Cn2nc(-c3ccccc3)c(-c3ccccc3)c(C#N)c2=O)cc1	8	0	-5	27*	0	-7
COC(=O)c1ccccc1NC(=O)/C=N/O	-4	1	5	3	-2	8
Cc1occc1-c1nnc(SCC(=O)NC2CCCCC2C)o1 (stereo unspecified)	.	.	-7	.	.	1
Cc1ccc2nc(-c3ccc(NC(=S)NC4CC(C)(C)NC(C)(C)C4)cc3)sc2c1	-20	0	-1	34	72*	0
COc1ccc(/C=N/NC(=O)COc2ccccc2-c2ccccc2)cc1	-3	0	3	13	142*	5
COc1ccc(S(=O)(=O)N2c3ccccc3OCC2C)cc1 (stereo unspecified)	10	0	3	18*	111*	.
COc1ccc(NC(=O)/C(C#N)=C\c2cc(C)n(-c3ccc4c(c3)OCO4)c2C)cc1	-5	0	5	24*	.	3
CCOc1ccc(-c2cc(CCCC(=O)Nc3cccc(OC)c3)no2)cc1	12	0	-2	23*	100*	-2
N#C/C(=C/c1ccco1)C(N)=S	.	.	-13	.	-1	6
CCOc1ccccc1CNn1cnnc1	.	.	-8	.	.	-5
COc1cc(C(=O)O)ccc1OCc1c(C)noc1C	-1	0	-13	1	2	6
CCOC(=O)c1ccc(N2CCOCC2)c(NC(=O)c2c(-c3ccccc3)noc2C)c1	.	.	-2	.	125*	.
CCOC(=O)N/N=C/c1c(C)nn(-c2cccc(C(F)(F)F)c2)c1Cl	-4	0	-2	24*	13	-3
Cc1cc(C)cc(C(=O)N2CC(=O)Nc3ccccc32)c1	-1	0	15	28*	154*	-7
O=C(NCCc1cscn1)C1CCC(=O)N(Cc2ccc(Cl)cc2)C1 (stereo unspecified)	.	.	-6	.	.	1
COc1ccc(C(=O)N2CCN(S(=O)(=O)c3ccc(Br)cc3)CC2)cc1	.	.	1	.	.	-5
COC(=O)[C@]12CCCCC=C1N(Cc1ccco1)C(=O)[C@H](CC(=O)NCCCN1CCCC1=O)C2	.	.	-12	.	.	.
Cc1ccc(C(=O)Nc2nc(C)c(C(=O)Nc3ccc4c(c3)CCC4)s2)cc1	-3	0	-4	3	183*	-4
CCOC(=O)c1c(C)c(C(=O)Nc2cc(F)ccc2F)c(C)n1C	-4	0	-15	13*	38	-1
Cc1cccc(CN(C)C[C@H]2OCc3cnnn3CCCC(=O)N([C@@H](C)CO)C[C@@H]2C)c1	.	.	-5	.	.	6
COc1ccc(NS(=O)(=O)c2cccc(NC(=O)c3ccc(S(=O)(=O)N4CCCCCC4)cc3)c2)cc1	6	0	0	18*	0	-7
SMILES	TLR4-MyD88 BLA	Hsp70 act	NOD2-RIPK2 inh	MT stabilizer	bCat nuc transl	TLR9-MyD88 inh
Nc1nonc1-n1nnc(C(=O)N/N=C/c2ccccc2)c1CN1CCc2ccccc21	.	.	3	.	.	9
COc1ccc(/C=N/NC(=O)C2COc3ccccc3O2)cc1OC (stereo unspecified)	7	0	-9	2	2	-6
Cc1ccc(/C=N/NC(=O)c2cc(-c3cccnc3)nc3ccccc23)cc1	-1	0	10	7	83*	6
COc1ccc(NC(=O)CN(c2ccc([N+](=O)[O-])cc2)S(=O)(=O)c2ccccc2)cc1	-16	0	-21	14*	3	8
O=C(Nc1ccc(F)cc1)C1CCCN(C2=NS(=O)(=O)c3ccccc32)C1 (stereo unspecified)	.	.	-1	.	.	4
COc1ccc(C(C)(NC(C)=O)c2nc(-c3cc(F)cc(F)c3)cs2)cc1 (stereo unspecified)	.	.	-5	.	.	.
O=C(NCCCN1CCOCC1)C(=O)N/N=C/c1c2ccccc2cc2ccccc12	-20	0	3	22*	5	-8
O=C(O)c1cccc2c1C(=O)c1ccccc1-2	.	.	-9	.	-2	-1
CC(=O)c1sc2nc(-c3cccs3)ccc2c1N	5	0	-1	2	.	5
COc1cccc(N2CCN(Cc3nc4scc(-c5ccccc5)c4c(=O)[nH]3)CC2)c1	-7	0	0	15*	8	4
COc1ccc(NC(=O)C(c2ccncc2)n2c(=O)c(-c3ccco3)nc3ccccc32)cc1 (stereo unspecified)	.	.	-2	.	.	.
COc1ccc(NC(=O)c2cccc(Oc3ccc([N+](=O)[O-])cc3Cl)c2)cc1	-16	0	-3	8	93*	-1
COc1ccc2c(c1)c(=O)c(C(=O)c1ccccc1)cn2Cc1ccc(C)cc1	-5	1	-7	22*	5	1
O=C(N/N=C/c1ccc(Cl)cc1)c1cc(-c2cccnc2)nc2ccccc12	14	0	7	14	-1	-9
CCC(=O)N1CCN(c2ccc(NC(=O)c3ccc([N+](=O)[O-])o3)cc2)CC1	20	1	8	5	8	-6
CC(/C=N/NC(=O)CSc1nc2ccccc2n1C)=C\c1ccco1	5	0	-4	17*	25	-18
C=CCCC1(C)C(=O)N(c2ccccc2)c2ccccc21 (stereo unspecified)	-15	0	5	19*	.	4
COc1ccc(CN(C(=O)/C=C/C(=O)c2ccc(OC)cc2O)C(C(=O)NC2CCCCC2)c2ccncc2)cc1 (stereo unspecified)	-28	0	4	3	0	-9
CN(C)c1ccc(C2Nc3ccccc3C(=O)N2NS(C)(=O)=O)cc1 (stereo unspecified)	.	.	-4	.	.	-13
COc1ccc(NS(=O)(=O)N2CCOCC2)cc1	.	.	0	.	.	-6
Cc1ccc2nc(-c3ccc4c(c3)OCCO4)cn2c1	.	.	3	.	56*	-5
COCC1CCN(C(=O)c2ccc3nc(Cc4cccc(Cl)c4)oc3c2)CC1	.	.	7	.	.	18
